INS promoter act = activators of insulin promoter-driven GFP, primary screen, imaging, TRM-6 cells, eGFP reporter, cell count | plate-scaled: unstimulated 0, stimulated control 100 | activation, % at 2 µM | 130,000 tested, 0.81% active;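 active = activation at 2 µM above a set limit, confirmed on inspection of the cell images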;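 also: share of cells whose green reporter signal exceeds an intensity cutoff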
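Material: Human fetal islet-derived TRM-6 cells with tamoxifen-inducible insulin promoter–eGFP reporter | Medium: Low-glucose (5.5 mM) medium with tamoxifen | Probe or stimulus: Tamoxifen inducer, 0.75 µM, in seeding medium | Schedule: Tamoxifen pre-incubation 15 h overnight, then compound exposure 48 h at 37 °C | Detection: High-content imaging of fixed cells with Hoechst nuclear stain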
Hits are given with their value; i = inactive. The entries come from a sample that favours hits as a whole.

SMILES | INS promoter act
CSc1ncc(/C=C2/C(=O)NC(=O)N(c3ccc(Cl)cc3)C2=O)cn1 | 260.0
C(#CCN1CCOCC1)COCC#Cc1ccccc1 | 79.0
Clc1cccc(C2NCCc3[nH]cnc32)c1 (configuration not stated) | i
C=CCn1c(O)c(C(CC)=NCCc2ccccc2)c(=O)[nH]c1=O | 550.0
Cc1c2ccncc2c(C)c2c1[nH]c1ccccc12 | 354.5
O=C(/C=C/c1ccccc1)NCCc1cnc[nH]1 | i
O=C(CCCOc1ccc(Cl)cc1Cl)N1CCC2(CC1)OCCO2 | i
Cc1ccc2c(c1)C1CN(C)CCC1N2C(=O)/C(C#N)=C/c1ccc2c(c1)OCO2 (configuration not stated) | i
Cc1noc(C)c1C(=O)N1CCC2(CC1)OCCO2 | i
CCOP(=O)(OCC)C(NC(=O)CN1C(=O)c2ccccc2S1(=O)=O)C(Cl)(Cl)Cl (configuration not stated) | i
C[C@]12CCC(=O)C=C1CC[C@@H]1[C@@H]2C(=O)C[C@]2(C)C(=O)CC[C@@H]12 | i
CCOc1ccc(-n2c(-c3ccoc3)nc3ccccc3c2=O)cc1 | i
CC(=O)CC(=O)C1C(=O)N(C)C(=O)N(C)C1=O | i
O=C(Cn1nc(-c2ccc(Cl)cc2)ccc1=O)N1CCC2(CC1)OCCO2 | i
O=C(CNC1CCCCC1)N1CCC2(CC1)OCCO2 | 658.3
O=C1NC(=O)N(c2ccc(Br)cc2)C(=O)/C1=C/c1ccsc1 | i
CC(C)=CCOc1c2occc2cc2ccc(=O)oc12 | i
O=C1NC(=O)C(C(CC(=O)c2ccccc2)c2ccccc2)C(=O)N1 (configuration not stated) | i
Cc1ccc(-c2ccc(=O)n(CCC(=O)N3CCC4(CC3)OCCO4)n2)cc1 | i
COc1ccc(/C=C2/C(=O)NC(=O)N(c3ccc(C)c(C)c3)C2=O)cc1CN1C(=O)c2ccccc2C1=O | i
CSc1ccc(C(=O)C(C)(C)N2CCOCC2)cc1 | i
O=C(c1ccc2c(c1)ncn2-c1ccc(F)cc1F)N1CCC2(CC1)OCCO2 | 485.7
CC1(C)C2([N+](=O)[O-])CNCC1([N+](=O)[O-])CNC2 | i
COc1ccc(C(=O)C(Cc2ccccc2)N(C)C)cc1 (configuration not stated) | i
Cc1cc(C(=O)CS(=O)(=O)c2ccccc2)cc(C)c1OC(=O)N(C)C | i
SMILES | INS promoter act
CSCCC(N=Cc1c(O)n(-c2ccc(Br)cc2)c(=O)[nH]c1=O)C(=O)OC(C)(C)C (configuration not stated) | i
O=c1cc(C(F)(F)F)c2cc3c4c(c2o1)CCCN4CCC3 | 164.4
CC1NCCC2(O)CCCCC12 (configuration not stated) | i
Cc1cc(Cl)ccc1OCCCC(=O)NCc1cccs1 | i
COCCN1Cc2cc(=O)n3c([nH]c4ccccc43)c2C1=N | i
CC(C)NC(=O)c1ccc(N2CC3CC(C2)c2cccc(=O)n2C3)c([N+](=O)[O-])c1 (configuration not stated) | i
Cc1cc(C)n2nc(C)[n+](C)c2n1 | i
CCc1c(C(=O)NN2C(=O)C3C4CCC(O4)C3C2=O)csc1C (configuration not stated) | i
COc1ccc(O)c(C(C)(C)C)c1 | i
CC1CCN(C(=O)c2ccc(N3CC4CC(C3)c3cccc(=O)n3C4)c([N+](=O)[O-])c2)CC1 (configuration not stated) | i
COc1ccc(C(=O)C(C)(C)NO)cc1 | 468.8
O=c1c2ccccc2nc(/C=C/c2ccc([N+](=O)[O-])o2)n1-c1ccc(O)cc1 | 525.0
Cc1ccc2c(c1)CC1(CN2C)C(=O)NC(=O)N(c2ccc(C)c(C)c2)C1=O (configuration not stated) | i
C=CCn1c(O)c(C(C)=NCCc2ccccc2)c(=O)[nH]c1=O | i
N#CCN1CCN(c2ccc(C(F)(F)F)cc2)CC1 | i
Cc1cc2c(C(C)C)c(O)c(O)c(C=O)c2c(O)c1-c1c(C)cc2c(C(C)C)c(O)c(O)c(C=O)c2c1O | i
CCCCn1c(O)c(C(CC)=NCc2ccc(F)cc2)c(=O)[nH]c1=O | i
Cc1cc(C(=O)N2CCC3(CC2)OCCO3)cs1 | i
COc1cc(OC)c2c(c1)OCC1CON(C)C21 (configuration not stated) | i
CC(=O)c1cn(CCCOc2ccccc2)c2ccccc12 | i
